Assay results taken from publication PMC6476629 (Bioorganic & medicinal chemistry, 2019).
Like-named read-outs stand apart in the source and are kept apart here.

Key:
Type in all cases: binding, HIV-1
[1] = test system: 5'-32P labeled RRE SL-IIB; assay: RNase footprinting; conditions: branched peptide 0-20 μM, concentration-dependent, upper stem region
In short: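 RRE SL-IIB dephosphorylated, then 5′-end labeled with [γ-32P]ATP and T4 polynucleotide kinase. Labeled RNA (10 nM) plus unlabeled SL-IIB (200 nM) refolded (95 °C 3 min, snap-cooled on ice). Incubated with peptide on ice 4 h in 10 mM Tris pH 7, 100 mM KCl, 10 mM MgCl2. RNase V1 0.002 Units, 10 min on ice; quenched. Run on 12% PAGE/7.5 M urea beside an alkaline hydrolysis ladder. Read by autoradiography.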

[2] = biological target: 2-AP-labeled RRE SL-IIB RNA; conditions: for Kd: at least duplicate, ± SD
In short: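 2-AP-labelled RRE SL-IIB RNA (0.1 μM, refolded at 95 °C for 3 min and snap-cooled) with 10-fold excess unlabelled competitor (loop/bulge-deleted RRE RNA, RRE SL-IIB DNA or TAR RNA). Branched peptide titrated 0-20 μM in phosphate buffer (10 mM KPi, 100 mM KCl, 1 mM MgCl2, 20 mM NaCl, pH 7.0). Excitation 310 nm; fluorescence decrease at 372 nm. Kd from Hill-equation fit; at least duplicate, SD.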

234 nt NL4-3 RRE RNA = assay: SHAPE-MaP footprinting; conditions: cutoff +/- 0.3

Substance: (DLL)2KLGBY [4B3]
- protection from RNase V1 cleavage [1]: reduced cleavage at G53, C54, and C65
- Kd ([2]; RRE IIB in the presence of 10× RRE DNA): 1480 ± 30 nM
- Kd ([2]; RRE IIB in the presence of 10× TAR RNA): 3520 ± 520 nM
- loss of binding affinity ([2]; in the presence of No Bulge RRE RNA competitor): ~3 fold
- loss of binding affinity ([2]; in the presence of RRE DNA competitor): ~3 fold
- increase of Kd against RRE IIB ([2]; in the presence of TAR RNA competitor): approximately 10 fold
- change in 1M7 reactivity (234 nt NL4-3 RRE RNA; 1:1 RNA:BP ratio): decreased reactivity was observed at nt 28
- change in 1M7 reactivity (234 nt NL4-3 RRE RNA; in the presence of 4B3, ratio not stated): nt 46, which forms non-canonical base pairing upon Rev,[12] exhibited increased reactivity
